The conditions of data set [1]: cited from earlier work.
Data set [2] is classed as in vivo, human. Conditions: for Exposure of metabolite higher compared with normal renal function: single 400-mg dose of ribociclib; for Increase in AUCinf compared with normal renal function / Increase in Cmax compared with normal renal function: single 400-mg dose.
The nature of data set [3]: Subgroup analysis for letrozole PK by renal function. In kind it is in vivo, human. Conditions: X2107 and MONALEESA-7, no moderate RI available, data on file.
For data set [4] the following is noted: cited from earlier work. This is another data set of the same source.
The conditions of data set [5]: cited from earlier work. The source holds these as a separate data set.
The subject of the next data set is plasma protein. Conditions: cited from earlier work.
The subject of data set [6] is patients with advanced breast cancer. Put plainly: Patient subgroup safety analysis by renal function. In kind it is in vivo, human. Conditions: for AEs leading to discontinuations / Dose modifications owing to renal toxicity / Incidence of thrombocytopenia / On-treatment deaths / QT interval prolongation events: ribociclib group. An outline of the steps:
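Safety by renal function group in X2107, MONALEESA-2, MONALEESA-3 and MONALEESA-7 (NSAI only). Starting dose 600 mg, 3 weeks on/1 week off. Drug-related AEs were managed by reducing to 400 or 200 mg. Patients with severe RI were excluded from these studies.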

The conditions of data set [7]: pharmacokinetic data; cited from earlier work.
For data set [8] the following is noted: cited from earlier work. This is another data set of the same source.
Data set [9] relates to patients with advanced breast cancer. Nature of the data set: Patient subgroup efficacy analysis. In kind it is in vivo, human. Conditions: for PFS HR (95% CI) RIB vs PBO: Cox proportional-hazards model stratified by study; for Median PFS (95% CI): Kaplan–Meier, local investigator's assessment. An outline of the steps:
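Pooled data: MONALEESA-2 (full analysis set), MONALEESA-3 (first-line patients) and MONALEESA-7 (NSAI only). Starting dose 600 mg, 3 weeks on/1 week off. Severe RI was excluded. PFS by local investigator assessment. Median PFS by Kaplan–Meier; hazard ratio from a Cox proportional-hazards model stratified by study.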

For a further data set, the system named is non-cancer subjects. Nature of the data set: Study A2116: safety. In kind it is in vivo, human. The conditions noted are these: single 400-mg dose. An outline of the steps:
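Phase I, open-label, multicenter, parallel-group, two-part study. Single oral 400-mg dose in non-cancer subjects with varying renal impairment vs matched normal-function subjects. Part I enrolled normal function, severe RI and ESRD not on dialysis.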

The conditions of data set [10]: baseline eGFR as a continuous covariate; patients; cited from earlier work.

Where two headings read alike, the source gives them in different places.

`CNC(=O)c1cc2cnc(Nc3ccc(N4CCNCC4)cn3)nc2n1C1CCCC1` [LEQ803]: the “Contribution to the pharmacological activity in vivo” value in data set [1] is “no clinically relevant contribution to the pharmacological activity in vivo”. Moreover, the entries for the “Exposure of metabolite higher compared with normal renal function” value in data set [2] (mild RI), in data set [2] (moderate RI) and in data set [2] (severe RI) were 32%, 47% and 80%, respectively.
Regarding `N#Cc1ccc(C(c2ccc(C#N)cc2)n2cncn2)cc1` [letrozole], in data set [3], the “PK between normal renal function and mild RI” value is recorded as “comparable PK”.
In the case of `CN(C)C(=O)c1cc2cnc(Nc3ccc(N4CCNCC4)cn3)nc2n1C1CCCC1` [ribociclib], in data set [4] (at 600 mg), the Mean effective half-life was 33 to 54 h. In [4], the “Oral clearance in patients with cancer versus non-cancer subjects” value was “generally lower oral clearance”. Moreover, in data set [4] (dose range of 50–1200 mg), the “Dose proportionality of exposure” value is reported as “slightly over-proportional increases in exposure”. In [4] (previous PK analyses), the “Time to maximum observed plasma drug concentration” value was 1 to 5 h. In [5], the Intestinal excretion was around 8% and the Renal excretion result is reported as “around 7%”. Also, the “Contribution of renal clearance, share of overall elimination routes” value in data set [5] (human absorption, distribution, metabolism, and excretion study) is 7%. Also, the “Hepatic elimination, share of overall pathways” value in [5] (in humans) was 84%. The Protein binding in the data set with plasma protein was 70%. Besides, the “Median time to the first dose reduction” value in data set [6] (across renal function cohorts, patients with dose reductions) is on record as 12.0–12.9 weeks. In [6] (patients with ABC), the “AEs of torsade de pointes” value is “No AEs of torsade de pointes were reported”; the “Median time to first occurrence of QTcF value > 480 ms and an increase from baseline of >60 ms” value was 15 days. In data set [6] (mild RI), the “AEs leading to discontinuations” value was 16.0%, the “Dose modifications owing to renal toxicity” value (from here on “Dose modifications owing”) came out at 2.5%, the Incidence of thrombocytopenia came out at 11.0% and the On-treatment deaths is reported as 1.3%. Also, the “QT interval prolongation events” value in [6] (mild RI) is reported as 10.3%. Besides, in data set [6] (moderate RI), the “AEs leading to discontinuations” value amounted to 25.4%, the “Dose modifications owing” value is reported as 3.8%, the Incidence of thrombocytopenia amounted to 13.8% and the On-treatment deaths is 5.4%. The “QT interval prolongation events” value in data set [6] (moderate RI) is recorded as 10.0%. Further, the “AEs leading to discontinuations” value in [6] (normal function) was found to be 10.1%. In addition, in [6] (normal renal function), the “Dose modifications owing” value came out at 0.7%, the Incidence of thrombocytopenia was 7.0%, the On-treatment deaths came out at 1.4% and the “QT interval prolongation events” value turned out to be 6.4%. In addition, in data set [7], the “Drug–drug interactions with NSAIs (letrozole and anastrozole) or fulvestrant” value is listed as “no drug–drug interactions”. The “Exposure compared with subjects with normal hepatic function” value in data set [8] (mild hepatic impairment) is “similar”. In [8] (moderate and severe HI), the “Increase in exposure compared with normal hepatic function” value was “approximately 30%”. Moreover, the “Maximal increase in exposure” value in data set [8] (severe HI) was 1.3 fold. Moreover, in data set [9] (mild renal impairment), the “PFS HR (95% CI) RIB vs PBO” value is on record as 0.57 and the “Median PFS (95% CI)” value was found to be 24.8 months. In data set [9] (moderate renal impairment), the “PFS HR (95% CI) RIB vs PBO” value worked out at 0.64 and the “Median PFS (95% CI)” value is 22.2 months. Moreover, in data set [9] (normal renal function), the “PFS HR (95% CI) RIB vs PBO” value was found to be 0.58 and the “Median PFS (95% CI)” value is 23.8 months. Moreover, in the data set on non-cancer subjects (all cohorts), the “Subjects with at least one AE” value worked out at 31.6% and the “Subjects with treatment-related AEs” value is listed as 15.8%. The “Changes from baseline in hematology, chemistry, vital signs, or electrocardiograms” value in the data set on non-cancer subjects (any of the cohorts) is “No clinically meaningful changes from baseline”. In addition, in data set [2] (ESRD, N = 3, single oral dose of ribociclib at 400 mg, Part I and II), the “Ae0-144h Geo-mean (amount excreted into the urine from time 0 to 144 h)” value amounted to 8.11 mg. For the same compound, the “Renal clearance as share of the apparent clearance” value in [2] (Study A2116) is recorded as “around 5%”. In addition, in data set [2] (mild RI), the “Increase in AUCinf compared with normal renal function” value (“Increase in AUCinf” for short) is given as 62% and the “Increase in Cmax compared with normal renal function” value (shortened to “Increase in Cmax”) was 80%. Further, in data set [2] (moderate RI), the “Increase in AUCinf” value amounted to 94% and the “Increase in Cmax” value turned out to be 79%. Further, in [2] (severe RI), the “Increase in AUCinf” value amounted to 167% and the “Increase in Cmax” value was found to be 130%. In addition, the “Effect of RI on PK in covariate analysis” value in data set [10] is “not affected by RI”.

Source of the values: publication PMC10042892 (Clinical Pharmacokinetics, 2023).
